Bioassay records deposited in PubChem BioAssay by several laboratories.
SF1 activator – activators of human nuclear receptor SF-1; 65,000 compounds, 1.9% hits; CHO-K1 Gal4-SF-1 LBD luciferase reporter; % increase over DMSO SF-1-specific signal; Q13285; activation, % at 10 µM; AID 522;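 active means activation above the mean activation of all tested compounds plus 3 SD, cut at about 50% in these data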
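Compound – one dose, 10 µM compound, 1% DMSO · Test system – transient Gal4-SF-1 LBD reporter, CHO-K1 · Input – 4,000 cells in each well · Read-out basis – percent activation relative to DMSO median and mock-transfected background · Replicates – single measurement per compound · Technique – steady-glow luciferase luminescence, read after 15 min reagent incubation · Timing – 20 h compound treatment, 37 °C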
MMP-13 inhibitor – MMP13 (human) collagenase inhibition; P45452; MMP-13 fTHP FRET cleavage, Mca fluorescence; inhibition, % at 4 µM; 65,000 compounds, 0.07% hits;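 active means inhibition above the mean of compound-free control plate wells plus 3 SD, cut at about 14% in these data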
AP ELISA ortho – alternative pathway complement inhibition, orthogonal assay. 62,000 compounds, 0.08% hits. Human serum alternative complement pathway, LPS-coated ELISA, C3 deposition; tested in compound mixtures. inhibition, % at 5 µM. AID 1235;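 active means inhibition above 30% in each of the two pooled mixtures holding the compound, so the lower value exceeds 30%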
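Assay system: human serum alternative complement pathway, C3 deposition on LPS-coated wells; Dosing: 5 µM per compound in ten-compound mixtures; Detection: Anti-C3 ELISA, OD 450 nm; Buffer or medium: Mg2+-EGTA GVB++ buffer containing human serum at 1:15 dilution; Timing: 1 h at 37 °C; Replication: two different pools per compound.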
RORA act – RORA (human) activation | P35398 | CHO-K1 Gal4-RORA LBD luciferase reporter, luminescence; percent increase over mock-subtracted basal signal | activation, % at 10 µM | 65,000 compounds, 1.5% hits | AID 560;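 active means activation above the mean of all tested compounds plus 3 SD, cut at about 49% in these data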
HePTP inhibitor – inhibitors of human HePTP phosphatase; inhibition, % at 20 µM; recombinant HePTP phosphatase activity, OD absorbance; AID 521; 110,000 compounds, 0.64% hits; P35236; in the data active means inhibition above about 50%
Target sequence (P35236 whole entry, looked up): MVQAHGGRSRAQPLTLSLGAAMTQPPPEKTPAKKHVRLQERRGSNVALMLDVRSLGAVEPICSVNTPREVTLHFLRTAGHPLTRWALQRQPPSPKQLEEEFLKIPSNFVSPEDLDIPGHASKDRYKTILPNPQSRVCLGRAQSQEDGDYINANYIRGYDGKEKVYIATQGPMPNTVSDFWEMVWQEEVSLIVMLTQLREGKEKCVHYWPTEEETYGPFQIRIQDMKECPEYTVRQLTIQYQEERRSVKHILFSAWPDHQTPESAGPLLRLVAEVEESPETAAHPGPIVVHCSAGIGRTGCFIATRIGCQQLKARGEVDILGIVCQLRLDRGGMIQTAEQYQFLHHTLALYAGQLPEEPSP
Ec RNAP inh – blocks E. coli RNA polymerase transcription; P0A8V2; 62,000 compounds, 0.2% hits; inhibition, %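 (tested at 10 µM)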; AID 559; fluorescence transcription assay; in the data active means inhibition above about 20%
Each line names hits and unclear results; the compound was inactive in the other large screens. Hits are enriched below; roughly 2.4% of the tested compounds scored in any of these assays.

Cc1cccc2nc(=S)n(C(=O)c3ccco3)n12	RORA act 56
Cc1cccc(-n2ncc3c(NCc4ccccn4)ncnc32)c1	none
O=c1c2ccccc2ncn1C1CCCCC1	none
CS(=O)(=O)N(Cc1ccc(Cl)cc1)c1ccc(C(=O)O)cc1	none (no result: SF1 activator, MMP-13 inhibitor, AP ELISA ortho, RORA act, Ec RNAP inh)
COc1ccc(OC)c(S(=O)(=O)n2cnc(C)c2)c1	none (no result: SF1 activator, MMP-13 inhibitor, AP ELISA ortho, RORA act, Ec RNAP inh)
COC(=O)c1cc(C(=O)Nc2cc(OC)ccc2OC)cc([N+](=O)[O-])c1	none (no result: SF1 activator, MMP-13 inhibitor, AP ELISA ortho, RORA act, Ec RNAP inh)
Cn1c(SCc2ccccc2F)nnc1-c1cnccn1	RORA act 65
COc1cc(C2=NOC(C(=O)NCc3ccco3)C2)cc(OC)c1OC (configuration not stated)	SF1 activator 55, RORA act 82
CCOC(=O)c1c(-c2ccc(Br)cc2)csc1NC(=O)c1ccc(OCC)c(OCC)c1	none (no result: SF1 activator, MMP-13 inhibitor, AP ELISA ortho, RORA act, Ec RNAP inh)
Cn1c(SCc2ccc(F)cc2)nnc1-c1cccs1	SF1 activator 51
O=c1oc2ccccc2n1CCCOc1ccccc1	SF1 activator 57, RORA act 49
O=C(c1ccco1)n1c(=S)nc2ccccn21	RORA act 77
CCOC(=O)C1=C(C)NC(=O)NC1c1ccoc1 (configuration not stated)	none
N#Cc1c(/N=C/c2ccco2)sc2c1CCC2	none
Cc1ncsc1CCOC(=O)C12CC3CC(CC(C)(C3)C1)C2	none (no result: SF1 activator, MMP-13 inhibitor, AP ELISA ortho, RORA act, Ec RNAP inh)
CN(C)CCCNc1ncnc2c1cnn2-c1ccccc1	none
CC1(C(=O)NCc2cccnc2)CCC(=O)N1Cc1cccs1 (configuration not stated)	AP ELISA ortho 36
CCOC(=O)c1cnc2cc3c(cn2c1=O)CCCC3	SF1 activator 86
Cc1cccc(-n2ncc3c(N(CCO)CCO)ncnc32)c1	RORA act 68
CCOC(=O)c1ccc(N2C(=O)C3C(c4ccc(Cl)cc4)OC4(C(=O)c5ccccc5C4=O)C3C2=O)cc1 (configuration not stated)	none (no result: SF1 activator, MMP-13 inhibitor, AP ELISA ortho, RORA act, Ec RNAP inh)
Cn1c(SCc2ccc(F)cc2)nnc1-c1ccccn1	SF1 activator 64
O=c1cc(-c2cc(O)c3c(O)c4ccccc4c(O)c3c2O)c(=O)c2c(=O)c3ccccc3c(=O)c1=2	HePTP inhibitor 84 (no result: SF1 activator, MMP-13 inhibitor, AP ELISA ortho, RORA act, Ec RNAP inh)
Cn1c(SCc2ccccc2)nnc1-c1cccs1	SF1 activator 57, RORA act 50
COC1=CC(CC(=O)c2ccc(OC)cc2)C(C(=O)c2ccccc2Cl)C=C1OC (configuration not stated)	HePTP inhibitor 95 (no result: SF1 activator, MMP-13 inhibitor, AP ELISA ortho, RORA act, Ec RNAP inh)
Cc1c(C(=O)OCC(C)C)[nH]c2c1C(=O)CC(c1ccco1)C2 (configuration not stated)	none
Brc1ccc(-c2cnc(-c3cccs3)o2)cc1	SF1 activator 52 (no result: Ec RNAP inh)
O=C1C(Cc2c[nH]c3ccccc23)NC(=S)N1c1ccccc1 (configuration not stated)	none (no result: SF1 activator, MMP-13 inhibitor, AP ELISA ortho, RORA act, Ec RNAP inh)
Cc1ccc(N=Nc2cc(-c3ccccc3)sc2O)c(C)c1	none (no result: SF1 activator, MMP-13 inhibitor, AP ELISA ortho, RORA act, Ec RNAP inh)
Cc1ccc(NC(=O)C2CC=CCC2C(=O)OCC(Cl)=C(Cl)Cl)cc1 (configuration not stated)	none (no result: SF1 activator, MMP-13 inhibitor, AP ELISA ortho, RORA act, Ec RNAP inh)
COc1cc(C)c(C(C)C)cc1S(=O)(=O)n1cnc(C)c1	RORA act 80
O=C(CS(=O)(=O)c1ccccc1)c1ccc2c(c1)OCCO2	SF1 activator 52
C=CCOc1ccc(/C=N/NC(=O)CN(Cc2ccccc2)S(=O)(=O)c2ccccc2)cc1	none (no result: SF1 activator, MMP-13 inhibitor, AP ELISA ortho, RORA act, Ec RNAP inh)
CCOC(=O)C1=C(C)NC(=O)NC1c1ccsc1 (configuration not stated)	HePTP inhibitor 104 (no result: SF1 activator, MMP-13 inhibitor, AP ELISA ortho, RORA act, Ec RNAP inh)
CCOC(=O)c1c(-c2ccccc2)csc1NC(=O)c1ccc(C)cc1	none (no result: SF1 activator, MMP-13 inhibitor, AP ELISA ortho, RORA act, Ec RNAP inh)
O=C(c1cc2ncc(Br)cn2n1)N1CCN(C(=O)c2ccco2)CC1	none
Cc1cc(=O)[nH]c(N2CCN(Cc3ccccc3)CC2)n1	none
COc1c(Cl)ccc(Cl)c1C(=O)Nc1cccc(Br)c1	none (no result: SF1 activator, MMP-13 inhibitor, AP ELISA ortho, RORA act, Ec RNAP inh)
O=C(CC(=O)c1ccccc1)Nc1ccc2c(c1)OCCO2	SF1 activator 61
FC(F)(F)c1ccc2nnc(-c3cccc(OCc4ccccc4)c3)n2c1	HePTP inhibitor 101 (no result: SF1 activator, MMP-13 inhibitor, AP ELISA ortho, RORA act, Ec RNAP inh)
c1ccc(-n2ncc3c(NCCN4CCOCC4)ncnc32)cc1	none
COc1ccc(-c2nc(C#N)c(NCCc3ccccc3)o2)cc1OC	SF1 activator 78, RORA act 70
Cc1ccc(/C=N/c2sc3c(c2C#N)CCCCC3)o1	SF1 activator 54
Cn1c(SCc2ccccn2)nnc1-c1cnccn1	none
O=C(COc1ncnc2ccccc12)c1ccc2c(c1)OCCO2	SF1 activator 58
CCN(c1ccccc1)c1ncnc2c1cnn2-c1ccccc1	SF1 activator 59, RORA act 59
COc1cc(/C=C2\SC(=Nc3ccc(O)cc3)NC2=O)ccc1O	none (no result: SF1 activator, MMP-13 inhibitor, AP ELISA ortho, RORA act, Ec RNAP inh)
